Experimental data from the EternaBench riboswitch data.

Test system: MS2 coat protein
Test: apparent Kd, MS2 coat protein; higher = weaker binding; RNA-MaP array; FMN 200 µM where present
How it was run: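 Stalled E. coli RNA polymerase transcribed each design on Illumina sequencing-chip clusters. The clusters were titrated with SNAP-549-labelled MS2 coat protein, starting at 0.7 or 1.5 nM and doubling up to 3 µM, first without ligand and then with constant ligand, in 100 mM Tris-HCl pH 7.5, 80 mM KCl, 4 mM MgCl2, BSA, DTT, yeast tRNA and Tween-20. Green signal was normalised to red-channel RNA signal and to the control-cluster median Fmax. The apparent Kd is the median of filtered binding-curve fits made for each cluster.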

[1] = designed as: OFF switch for flavin mononucleotide, no ligand
[2] = ligand present: flavin mononucleotide, designed as: OFF switch for flavin mononucleotide
[3] = designed as: ON switch for flavin mononucleotide, no ligand
[4] = ligand present: flavin mononucleotide, designed as: ON switch for flavin mononucleotide

| Sequence | apparent Kd [1] | apparent Kd [2] | apparent Kd [3] | apparent Kd [4] |
| --- | --- | --- | --- | --- |
| CGUAUACAUGAGGAUCACCCAUGUGAGGAUAUGCUUUAUUAUUAUUAUUAUUAUUGUUGCAGAAGGUACAUUGC | 23.5 nM | 18.2 nM | – | – |
| CGUAUGUAAGGAUAUAGCCACAUUACGAAUAAGUAGUGUGGCUAGAAGGUACAUGAGGAUCACCCAUGUAUGGG | 153 nM | 85.3 nM | – | – |
| CGUAUGUCAGGAUAUGCGUAAACCGGUCAGGGCGAGCGGCAGCAGAAGGGACAUGAGGAUCACCCAUGUUCGGG | 46.7 nM | 46.6 nM | – | – |
| CGUCUAUGCCAGAAGGCAUAAAACAUGAGGAUCACCCAUGUCAAAGACAUGAGGAUAUGGCAUAGACGAAAAGUGCGAAAGCAC | – | – | 17.9 nM | 4.97 nM |
| CGUGACGACAUAGGAUAUUGAUACAUGAGGAUCACCCAUGUCACCCAUUUAUAUAUUAGUGAUGACAAGAAGGAUGUGGUCACG | – | – | 33.3 nM | 7.13 nM |
| CGUGCGUAUGUGAGGAUAUGCUGGUCCUUGGAUCGGCAGAAGGCACAUGAGGAUCACCCAUGUGGUGUCGUACG | 351 nM | 22.9 nM | – | – |
| CGUGCGUAUGUGAGGAUAUGCUGGUCCUUGGCUCGGCAGAAGGCACAUGAGGAUCACCCAUGUGGUGUCGUACA | 78.2 nM | 156 nM | – | – |
| CGUGUUAACGAAGGAUAUGGAUACAUGAGGAUCACCCAUGUAUAUUUUGUGAUCUUGUUUAAGAUCCAGAAGGUCGUAUACACG | 33.8 nM | 84.7 nM | – | – |
| CGUUAUUCAGGAUAUGGUGUGUUAUACAUGAGGAUCACCCAUGUAGAUCCUGGUUAGGCCUCAGAAGGGAAUGUUC | 165 nM | 145 nM | – | – |
| CGUUGAUAAUAUCUUCACAUGAGGAUCACCCAUGUCGCUCGACAGGAUAUAUUUGAGUUGUUUAAGUAGAAGGGUCGCAGAUGC | – | – | 148 nM | 136 nM |
| CGUUUAUUUAUUGGAUUAUAUUAUGAGGAUAUCAAUAUUUAUUACAUGAGGAUCACCCAUGUUAAUGAGAAGGCAUAAUUAACG | – | – | 9.99 nM | 6.68 nM |
| CGUUUGUGGCAACUAUCCUCACAUGAGGAUCACCCAUGUAGGGAGGAUAUGCAUUUAAAGAAGUGGCAGAAGGCCCUACACGAA | 101 nM | 89.5 nM | – | – |
| CUAAAAGUCGAGGAUAUGCACCGGCUUUUUGACGCAGAAGGCGACACAUGAGGAUCACCCAUGUCGGUACGCGA | 12.2 nM | 13 nM | – | – |
| CUAGACAGAUCAGGAUAUCAUCGCAUGGUGCAUCCCUGUGAUUACAUGAGGAUCACCCAUGUGCAUGAGAAGGGAUUACUAUGU | 46.5 nM | 13.1 nM | – | – |
| CUAGCAACAUGAGGAUCACCCAUGUAGGAUAUCGCUAUUGUAAUCAUGAAACAUGAUUACAAUAGCGAGAAGGACAUAUGCUAU | 8.33 nM | 9.83 nM | – | – |
| CUAUGAGCGAUAGGAUAUACUGAGAUUGAAUGGGUAGAAGGAUCGAUCGUGUAGAAGACAUGAGGAUCACCCAUGUUACGGGCC | – | – | 73.9 nM | 93.5 nM |
| CUAUGAGCGAUAGGAUAUACUGAGAUUGAGUGGGUAGAAGGAUCGAUCGUGUAGAAGACAUGAGGAUCACCCAUGUUACGGGCC | – | – | 115 nM | 147 nM |
| CUAUGCCGAAUAGGAUAUUCGAUCAAAAGGAUAGAAGAAGGGUUACAUGAGGAUCACCCAUGUAUGCACAUGAGGAUCCCUUAG | 279 nM | 316 nM | – | – |
| CUAUUACGAGGAUAUGAUUUAAAUAACAUGAGGAUCACCCAUGUUUUUACGUUAUUUUGUUUAGAAGGCGUAUUGU | 52.9 nM | 35.7 nM | – | – |
| CUAUUAUUGAUCCAUUUUUUCAACAUGAGGAUCACCCAUGUGCAGGAUAUCGUGAUUAUUAUCAACGAGAAGGGCAAAUUCACG | 45.7 nM | 149 nM | – | – |
| CUAUUCCGAGGAUAUACAUGAGGAUCACCCAUGUCGGGCCUCUGGCCUAAGGCCGAAAGUAGAAGGUGGGUUUC | 64.6 nM | 61.5 nM | – | – |

| Sequence | apparent Kd [1] | apparent Kd [2] | apparent Kd [3] | apparent Kd [4] |
| --- | --- | --- | --- | --- |
| CUAUUUUGUGCCUCAUUUACAUGAGGAUCACCCAUGUUAACUUAGGAUAUAUUUAUAUUGUUAGAGUAGAAGGAAGUACAAUUU | 83.5 nM | 55.9 nM | – | – |
| CUCAAGUUAGGAUAUUGACGCCCAAGACGGCGUCUUGGGCACAAGAAGGGACAUGAGGAUCACCCAUGUCAAUA | 24.1 nM | 27.7 nM | – | – |
| CUCACAAGAGGAUAUUAAUAGCUUAACAUGAGGAUCACCCAUGUCCUUUUCUCGGGAUUUUGAGAAGGCUUGUGUG | 341 nM | 189 nM | – | – |
| CUCACGUUAGUAGGAUAUCCGACAUGAGGAUCACCCAUGUCACUACGCCGAUAGGGAAGGUGUAAGGAGAAGGGCUGAUAAAUA | – | – | 124 nM | 92.9 nM |
| CUCAGACAUGAGGAUCACCCAUGUCAGGAUAUCGUCUACCUGUGGAAACACAGGUAGACGAGAAGGGAUGUGUU | 51.6 nM | 44.1 nM | – | – |
| CUCAGCUCGUCAGGAUAUACGUCACUGCUUCGGCAGUGUGGUAAGAUCACAUGAGGAUCACCCAUGUAGAAGGGACGAGCUGAU | 11.7 nM | 248 nM | – | – |
| CUCAUGUAAGGAUAUCAGUAGUAAAAAAAUAAAAUUACUACUGAGAAGGUACAUGAGGAUCACCCAUGUAUCUU | 84.8 nM | 72.5 nM | – | – |
| CUCAUGUAAGGAUAUCAGUAGUAAAAAAAUAAAAUUACUACUGAGAAGGUACAUGAGGAUCACCCAUGUCCUUC | 96.1 nM | 56.2 nM | – | – |
| CUCGCGUUAGGAUAUGCUAGCUGAGAAUAAUCUGCAGCGGUGCAGAAGGAACAUGAGGAUCACCCAUGUAGGGA | 278 nM | 43.6 nM | – | – |
| CUCUUGGCAGGAUAUGCUCUCUUAGACAUGAGGAUCACCCAUGUGUUCAUUCUUUCUUUUGCAGAAGGGCCUUAAC | 87.1 nM | 82.8 nM | – | – |
| CUCUUGUGAGGAUAUCAGUAGUAAAAAAAUAAAAUUACUACUGAGAAGGCACAUGAGGAUCACCCAUGUGACUU | 26.2 nM | 30.5 nM | – | – |
| CUGAGCUCAGGAUAUACAUGAGGAUCACCCAUGUGUUCCUGCGACGUUAGUUGCACAUGUAGAAGGGAGUUCGG | 272 nM | 57.8 nM | – | – |
| CUGAGCUGAGGAUAUACAUGAGGAUCACCCAUGUGGGCCUGCGAGGUUACUUGCACAUGUAGAAGGCAGUUCGG | 136 nM | 17.2 nM | – | – |
| CUGAGCUGAGGAUAUACAUGAGGAUCACCCAUGUUUUGUAGUUAGUGAAGAAGUAGUUGUAGAAGGCAGUUCGG | 51.3 nM | 255 nM | – | – |
| CUGAGGUCAGGAUAUGCAUGGCGGGACUUGCGUCGUGGCGUGGAGAAGGGACAUGAGGAUCACCCAUGUGGAGA | 83 nM | 81.1 nM | – | – |
| CUGAUGUCAGGAUAUCAGAAAAGGUGCAAGGACGCACCAAAUGAGAAGGGACAUGAGGAUCACCCAUGUAAAAC | 25 nM | 122 nM | – | – |
| CUGAUGUGAGGAUAUCGGGCUACAGCCAGGCUGCUAGCAUACGAGAAGGCACAUGAGGAUCACCCAUGUGAGAA | 48.3 nM | 49.1 nM | – | – |
| CUGAUGUUAGGAUAUCAGGUCACGCGCGAAGGCGCGCGGCAUGAGAAGGAACAUGAGGAUCACCCAUGUGACGA | 42.8 nM | 160 nM | – | – |
| CUGCGCUAGGAGAAGGGCUAGAGUGUGAUAUAUUUGCCCGCGAGCACAUGAGGAUCACCCAUGUAGCAGGAUAUCCAAGCCGGU | 6.86 nM | 16.5 nM | – | – |
| CUGCGGUAGGAGAAGGACGGCGGGUUCUUUUCAUACAUGAGGAUCACCCAUGUAGGAUAUCCUACCUCAGGCGGCCUACUACAG | 7.68 nM | 10.9 nM | – | – |
| CUGCUUCCCAGUUUGGUUAUUUAUACAGAAGGCCAUUCACAUGAGGAUCACCCAUGUCAAGUAAUGGAGGAUAUGUUAUUGUCG | – | – | 6.64 nM | 4.65 nM |
